From PubChem BioAssay
Most compounds without a hit are left out; they make up all but 1.9% or so of the library.
NCF1 inh: blocks human p47phox regulatory protein of NADPH oxidases; inhibition, % at 24.7 µM; P14598; actives 0.53% (n = 220,000); p47phox/p22phox peptide binding, fluorescence polarization, 2 h;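 active = inhibition above about 30%, limit read from the data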;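 note: 0% = p47phox with labelled peptide and 100% = labelled peptide alone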
Target sequence (P14598 whole entry, looked up): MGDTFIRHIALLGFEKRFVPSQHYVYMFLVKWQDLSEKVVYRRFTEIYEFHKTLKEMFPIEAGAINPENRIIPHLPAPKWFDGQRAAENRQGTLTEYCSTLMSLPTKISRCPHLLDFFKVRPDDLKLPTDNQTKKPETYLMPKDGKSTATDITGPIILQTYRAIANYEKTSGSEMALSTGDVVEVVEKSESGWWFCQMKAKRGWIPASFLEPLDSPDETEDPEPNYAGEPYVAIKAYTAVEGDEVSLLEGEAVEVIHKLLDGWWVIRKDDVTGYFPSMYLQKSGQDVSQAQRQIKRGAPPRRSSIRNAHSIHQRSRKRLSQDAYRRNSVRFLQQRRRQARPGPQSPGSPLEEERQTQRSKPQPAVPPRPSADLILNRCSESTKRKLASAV
p-CIP stab down: compounds decreasing mouse p/CIP protein stability; AID 1984; Q05BA5; actives 0.01% (n = 290,000); decrease of EGFP signal, % at 10 µM; F442A p/CIP-EGFP cells, EGFP fluorescence, 16 h;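 active = EGFP signal decrease of at least 30% at 10 µM or well 3 SD below plate mean, unless failing retest; inactive = the rest, including hits failing retest or dose response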
Dynein cargo inh: blocks dynein driven cargo transport along microtubules; 3617.4 mouse cells, GR-EGFP nuclear translocation imaging; test concentration mostly 20 µM; stimulated with dexamethasone, 1 µM; hits give low values; actives 0.47% (n = 220,000); z-score, hits read low;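 active = plate z-score of nuclear minus cytoplasmic receptor signal below a set negative limit, without overly bright fluorescence or cell loss, cut at about -3.5 in these data, passing the limit was not always enough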;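 note: z-score of nuclear minus cytoplasmic ring GR-EGFP intensity difference per well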
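Buffer or medium: tet-free medium with charcoal-stripped serum / Also added: dexamethasone agonist, 1.0 µM final, for 30 min / Timing: induction 48 h, compound 1 h, agonist 30 min / Measured by: high-content fluorescence imaging after fixation / Read-out: nuclear-to-cytoplasmic GR-EGFP distribution per well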
RAM inhibit: inhibitors of the yeast RAM network | S. cerevisiae dse1pr::URA3 reporter, 5-FOA growth OD615, 2 d; analog-sensitive cbk1-as2 kinase mutant strain | inhibition, % at 50 µM | actives 1.8% (n = 190,000) | AID 868;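 active = inhibition above a set limit, 3 SD over mean compound inhibition, cut at about 8.4% in these data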;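 note: 0% = DMSO-only wells with no growth and 100% = 10 µM 1-NA-PP1 full growth; inhibition rescues growth on 5-FOA so higher OD means more RAM inhibition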
RAM 5-FOA: RAM network inhibitors in efflux-deficient yeast; AID 1305; max inhibition, %; 1,200 tested, under 10 active; S. cerevisiae efflux-deficient reporter strain, 5-FOA growth OD615, 2 days; shares compounds with RAM inhibit; call rule not given here;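 note: plate controls were vehicle for no effect and reference inhibitor for full effect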
Numbers without * were called inactive.

How did CCOc1ccccc1NC(=O)C(OC(=O)c1cc(C)oc1C)c1ccccc1 (stereo not drawn) do in these assays?
NCF1 inh: -41; p-CIP stab down: -2; Dynein cargo inh: 0.73; RAM inhibit: 14*; RAM 5-FOA: 5

Results for N#Cc1nc(Cc2cccc3ccccc23)oc1N1CCOCC1 ?
NCF1 inh: -7; p-CIP stab down: 2; Dynein cargo inh: -0.63; RAM inhibit: 1

Results for COc1ccccc1CNC(=O)c1c(N)n(CCCN2CCOCC2)c2nc3ccccc3nc12 ?
NCF1 inh: -23; p-CIP stab down: -14; Dynein cargo inh: -0.097; RAM inhibit: -1

Results for CCc1ccc(NC(=O)Cn2c(SC)nc3ccccc32)cc1 ?
NCF1 inh: -13; p-CIP stab down: -8; Dynein cargo inh: 1.3; RAM inhibit: 21*; RAM 5-FOA: 3

Results for COc1cc(C(c2sc3nc(C)nn3c2O)N2CCN(c3ccccc3)CC2)cc(OC)c1OC (stereo not drawn) ?
NCF1 inh: -7; p-CIP stab down: -6; Dynein cargo inh: -2; RAM inhibit: 16*; RAM 5-FOA: 2

How did C=CCOc1cccc(/C=C2\C(=O)N(Cc3ccc(C)cc3)C(C)=C2C(=O)OC)c1 do in these assays?
NCF1 inh: -20; p-CIP stab down: -6; Dynein cargo inh: -3.3; RAM inhibit: 18*; RAM 5-FOA: 4

What do the screens show for `N#CC1=C(N)N2C(=C(C#N)C1c1ccc(Br)cc1)Nc1ccccc12` (stereo not drawn)?
NCF1 inh: 6; p-CIP stab down: -12; Dynein cargo inh: -0.74; RAM inhibit: 6

What do the screens show for `O=C(CNS(=O)(=O)c1ccccc1)NCc1ccco1`?
p-CIP stab down: -6

Results for Cc1ccccc1N1CC(C(=O)Nc2ccc(S(=O)(=O)N3CCOCC3)cc2)CC1=O (stereo not drawn) ?
p-CIP stab down: 4

Results for COc1cccc(-n2c(SCC(=O)N3CCc4ccccc43)nnc2-c2c[nH]c3ccccc23)c1 ?
NCF1 inh: 14; p-CIP stab down: 6; Dynein cargo inh: -1; RAM inhibit: 6

How did O=C(O)CCCN1C(=O)/C(=C\c2ccccc2OCc2ccccc2)SC1=S do in these assays?
p-CIP stab down: 3

What do the screens show for `COc1ccc2[nH]c(C(=O)NCc3ccccc3)c(C)c2c1`?
p-CIP stab down: -2

How did COc1ccc(-c2cc(-c3ccc(Cl)cc3)c(C#N)c(SCC(=O)O)n2)cc1 do in these assays?
p-CIP stab down: -12

How did Cc1ccc(NC(=O)c2ccc(F)cc2)cc1S(=O)(=O)N1CCCCCC1 do in these assays?
NCF1 inh: -5; p-CIP stab down: -2; Dynein cargo inh: 0.041; RAM inhibit: 12*; RAM 5-FOA: 2

How did CCCCN(CC(=O)NCc1ccc(Cl)cc1)S(=O)(=O)c1ccc2c(c1)OCCO2 do in these assays?
NCF1 inh: -1; p-CIP stab down: -10; Dynein cargo inh: -0.6; RAM inhibit: 13*; RAM 5-FOA: 3

How did O=C(Nc1nc2ccccc2n1CCN1CCOCC1)c1cn(-c2ccccc2)nc1-c1ccccc1 do in these assays?
NCF1 inh: -22; p-CIP stab down: -13; Dynein cargo inh: 0.75; RAM inhibit: 18*; RAM 5-FOA: 3

What do the screens show for `CCOc1ccc(Cl)cc1S(=O)(=O)N1CCC(C(=O)NCc2ccncc2)CC1`?
p-CIP stab down: -2

What do the screens show for `O=C(O)C(Cc1c[nH]c2ccccc12)N1C(=O)C2C3c4ccccc4C(c4ccccc43)[C@@H]2C1=O` (stereo partly drawn)?
NCF1 inh: -14; p-CIP stab down: 3; Dynein cargo inh: 0.51

What do the screens show for `CC(c1ccccc1)N(CCC(c1ccccc1)C1CCOC(C)(C)C1)C(=O)c1ccco1` (stereo not drawn)?
NCF1 inh: -7; p-CIP stab down: -8; Dynein cargo inh: -0.21; RAM inhibit: 6

What do the screens show for `CSc1ccc(Cl)c(C(=O)NCCOc2cc(C(C)C)ccc2C)c1`?
NCF1 inh: -40; p-CIP stab down: -2; Dynein cargo inh: -0.47; RAM inhibit: 14*; RAM 5-FOA: 6

What do the screens show for `Cc1noc(C)c1COc1cccc(C(=O)OC(C)C#N)c1` (stereo not drawn)?
NCF1 inh: -6; p-CIP stab down: -7; Dynein cargo inh: -0.63; RAM inhibit: 1

How did Cc1ccc(S(=O)(=O)N2CCC(=O)N(C(COCc3cccc(Cl)c3)Cc3ccccc3)CC2)cc1 (stereo not drawn) do in these assays?
NCF1 inh: -9; p-CIP stab down: 4; Dynein cargo inh: 0.2; RAM inhibit: 15*; RAM 5-FOA: 4

Results for Cc1ccc(C(=O)n2nc(-c3ccccc3)nc2NCc2ccco2)cc1 ?
NCF1 inh: -14; p-CIP stab down: -10; Dynein cargo inh: -0.83; RAM inhibit: 13*; RAM 5-FOA: 3
